We go through one compound from ChEMBL document CHEMBL4411261, “Down-Regulation of the Androgen Receptor by G-Quadruplex Ligands Sensitizes Castration-Resistant Prostate Cancer Cells to Enzalutamide” (J Med Chem, 2018).

pIC50, pKd: −log10 of the molar value. Calls of active or inactive are those of the source. No cut-off for these calls is given here.

Assay [1] is described as follows: Binding affinity to 5'-Biotinylated-AGTGAGAGTGAGAGAGAGAGTGAGAGTGAGAGTGA ssDNA (unknown origin) by SPR analysis. The method in brief:
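SPR on streptavidin chip; 5′-biotinylated oligo folded by heating 95 °C 5 min in 10 mM lithium cacodylate, 150 mM KCl, then immobilized at 30 nM to about 600 RU; empty reference cell. Compound 0.7−400 nM in HEPES-KCl (pH 7.4, 0.15 M KCl, 3 mM EDTA) at 40 °C, 40 μL/min, 260 s contact, 600 s dissociation; glycine pH 2.0 regeneration; steady-state affinity fit; at least two independent runs.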
In general terms: In SPR one partner is held on a chip, and binding of the other changes the refractive index at the surface.

Assay [2] concerns PNT1A. Put plainly: Cytotoxicity against human PNT1A cells assessed as reduction in cell viability after 48 hrs by MTS assay. The class given is cell-based. In outline:
(§1)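 Cells kept in RPMI-1640 with 10% fetal calf serum, 37 °C, 5% CO2. Seeded, after 24 h treated with 0.0001, 0.001, 0.01, 0.1, 1 and 10 μM compound (DMSO stocks freshly diluted in medium) for 48 h. MTS added 4 h, absorbance 490 nm; IC50 from curves of % viability inhibition versus DMSO-treated cells against log concentration.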

Assay [3] relates to DU-145. Kind of assay: Cytotoxicity against human DU145 cells assessed as reduction in cell viability after 48 hrs by MTS assay. It is filed as functional, cell-based. To be noted: DU-145, 48 h. The method in brief: as §1
Assay [4] concerns LNCaP. Put plainly: Cytotoxicity against human LNCAP cells expressing androgen receptor T877A point mutant assessed as reduction in cell viability after 48 hrs by MTS assay. It is filed as functional, cell-based. The method in brief:
as §1

In assay [5] the test system is Quadruplex DNA. Kind of assay: Stabilization of AR G-quadruplex oligonucleotide in human 22Rv1 cells assessed as reduction in AR-VS protein level at IC50 after 48 hrs by Western immunoblot assay. It is filed as cell-based. In general terms: Immunoblotting shows a protein as a band on a membrane.
Assay [6] concerns Quadruplex DNA. Kind of assay: Stabilization of AR G-quadruplex oligonucleotide in human LNCAP cells assessed as reduction in AR-FL protein level by immunoblotting assay. It is filed as cell-based. In outline:
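Lysate proteins immunoblotted. Vinculin or β-actin used as loading control, peroxidase-linked secondary antibodies, ECL chemiluminescent detection, autoradiography, densitometric scan. Untreated cells received DMSO.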

For assay [7], the system named is Quadruplex DNA. Kind of assay: Stabilization of AR G-quadruplex oligonucleotide in human LNCAP cells assessed as reduction in AR mRNA expression at IC50 after 48 hrs by RT-PCR analysis. It is filed as cell-based. The method in brief: (§2)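 Cells grown in RPMI-1640 with 10% fetal calf serum, 37 °C, 5% CO2, treated at an equitoxic concentration. Transcripts quantified by TaqMan real-time RT-PCR, normalized to RNaseP, expressed as relative quantity versus untreated cells (calibrator) by the 2−ΔΔCt method.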

The subject of assay [8] is Quadruplex DNA. Kind of assay: Stabilization of AR G-quadruplex oligonucleotide in human LNCAP cells assessed as reduction in AR mRNA expression at IC50 after 72 hrs by RT-PCR analysis. It is filed as cell-based. In outline:
as §2

Assay [9] deals with Quadruplex DNA. Kind of assay: Stabilization of AR G-quadruplex oligonucleotide in human LNCAP cells assessed as down-regulation of KLK3 mRNA expression at IC50 after 72 hrs by RT-PCR analysis. The class given is cell-based. The method in brief:
as §2

The nature of assay [10]: Stabilization of AGTGAGAGTGAGAGAGAGAGTGAGAGTGAGAGTGA ssDNA (unknown origin) assessed as change in melting temperature at 16 uM after 16 hrs in presence of 100 mM K+ by CD spectra analysis. The method in brief: (§3)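 CD: oligos at 4 μM final in 10 mM lithium cacodylate pH 7.4, 100 mM KCl, annealed 95 °C 5 min then 4 h room temperature; duplex from equimolar strands. Ligand 16 μM final, 16 h room temperature. Spectra 230−320 nm, 5 mm cell, two scans averaged at 20 °C, buffer-subtracted; melting from spectra 20−90 °C in 5 °C steps.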

Assay [11] is described as follows: Stabilization of AGTGAGAGTGAGAGAGAGAGTGAGAGTGAGAGTGA/TCACTCTCACTCTCACTCTCTCTCTCACTCTCACT dsDNA (unknown origin) assessed as change in melting temperature at 16 uM after 16 hrs in presence of 100 mM K+ by CD spectra analysis. In outline: as §3
Assay [12] in a line: Stabilization of AGTGAGAGTGAGAGAGAGAGTGAGAGTGAGAGTGA ssDNA (unknown origin) assessed as effect on conformational change at 16 uM after 16 hrs in presence of 100 mM K+ by CD spectra analysis. The method in brief:
as §3

Assay [13] is described as follows: Stabilization of AGTGAGAGTGAGAGAGAGAGTGAGAGTGAGAGTGA/TCACTCTCACTCTCACTCTCTCTCTCACTCTCACT dsDNA (unknown origin) assessed as assessed as effect on conformational change at 16 uM after 16 hrs in presence of 100 mM K+ by CD spectra analysis. In outline: as §3
The subject of assay [14] is Quadruplex DNA. Kind of assay: Stabilization of AR G-quadruplex oligonucleotide in human 22Rv1 cells assessed as inhibition of telomerase activity at IC50 after 48 hrs by TRAP assay. It is filed as cell-based.
Assay [15] has as its system Quadruplex DNA. Put plainly: Stabilization of AR G-quadruplex oligonucleotide in human 22Rv1 cells assessed as reduction in cyclin D1 protein level at IC50 after 48 hrs by Western immunoblot assay. It is filed as cell-based.
The test system of assay [16] is PC-3. Put plainly: Effect on JUN mRNA expression in human PC3 cells at IC50 after 48 hrs by RT-PCR analysis. It is filed as functional, cell-based. In outline:
(§4)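 Transcripts quantified by TaqMan real-time PCR with RNaseP as normalizer; relative quantity versus untreated cells by the 2−ΔΔCt method. Panel genes measured with a 92-gene cancer-mechanism TaqMan array.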

For assay [17], the system named is CWR22R. Put plainly: Synergistic cytotoxicity against human 22Rv1 cells expressing full length androgen receptor H875Y point mutant assessed as combination index for reduction in cell viability measured at ED75 Enzalutamide at 0.001 to 0.1 uM after 72 hrs by MTS assay based Chou and Talay's plot analysis. The class given is functional. In outline: (§5)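 Cells in RPMI-1640 with 10% fetal calf serum were exposed to ligand (0.001−0.1 μM) plus enzalutamide (0.5−50 μM) at a fixed ratio, five concentrations, for 72 h at 37 °C, 5% CO2. Viability read by MTS absorbance at 490 nm after 4 h. Combination index computed at ED50 and ED75 by the Chou–Talalay method.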
Background: Tetrazolium assays rely on reduction of a dye to a coloured formazan, in cell work by metabolically active cells.

For assay [18], the system named is CWR22R. Kind of assay: Synergistic cytotoxicity against human 22Rv1 cells expressing full length androgen receptor H875Y point mutant assessed as ED75 for Enzalutamide at 0.001 to 0.1 uM after 72 hrs by MTS assay. The class given is functional. In outline: as §5
In assay [19] the test system is Quadruplex DNA. Put plainly: Stabilization of AR G-quadruplex oligonucleotide in human 22Rv1 cells assessed as regulation of AKT1 mRNA expression at IC50 after 48 hrs by RT-PCR analysis. It is filed as cell-based. The method in brief: as §4
Assay [20] concerns Quadruplex DNA. Kind of assay: Stabilization of AR G-quadruplex oligonucleotide in human 22Rv1 cells assessed as down-regulation of CCND1 mRNA expression at IC50 after 48 hrs by RT-PCR analysis. It is filed as cell-based. The method in brief: as §4
The subject of assay [21] is PC-3. Kind of assay: Synergistic cytotoxicity against human PC3 cells assessed as combination index for reduction in cell viability measured at ED50 Enzalutamide at 0.001 to 0.1 uM after 72 hrs by MTS assay based Chou and Talay's plot analysis.

One may read the pKd as −log10 of the Kd, conventionally taken in molar units. In general, pIC50 refers to the negative decadic logarithm of the IC50, by convention in mol/L. For orientation: ΔTm means the change in melting temperature against a reference sample. `CN(C)CCCn1c(=O)c2ccc3c(=O)n(CCCN(C)C)c(=O)c4c5[nH]c6ccccc6[nH]c5c(c1=O)c2c34.Cl.Cl`: the pKd in assay [1] was 6.71. In addition, the negative-log IC50 (pIC50) in assay [2] was 6.55; in assay [3] it was 7.10; in assay [4] it was 6.85. Further, the outcome in [5], in assay [6], in assay [7], in [15], in [19] and in assay [20] was Active. The outcome in assay [8], in assay [9], in assay [12], in assay [13] and in assay [16] was inactive. For the same compound, the thermal shift (ΔTm) in assay [10] worked out at 4.7 °C; in assay [11], 2.7 °C. Moreover, the inhibition result in assay [14] is “Active”. Besides, the CI in assay [17] is recorded as less than 1; in assay [21], more than 1. The ED75 in [18] is 370 nM.
